Measured values pooled from the literature.
Lines come from different studies, so protocols differ.
Target: Dual specificity tyrosine-phosphorylation-regulated kinase 1A (DYRK1A, Homo sapiens, UniProt Q13627)
Method: competition with immobilised ligand

`Cc1c(C(=O)O)cc(-c2ccc(C3CCNCC3)cc2)c2ccc(-c3ccc(C(F)(F)F)cc3)cc12` gave a remaining binding of 100% (cell-free assay; 1 µM).
`COc1cnc(Nc2cccc(S(N)(=O)=O)c2)nc1N1CCN(c2ccccc2)C(=O)C1` gave a remaining binding of 91% (binding; 1 µM).
`O=C(NC[C@@H]1[C@H]2CN(C(=O)OCc3cc(C(F)(F)F)cc(C(F)(F)F)c3)C[C@@H]12)c1ccc2[nH]nnc2c1` has a remaining binding of 86% (cell-free assay; 1 µM).
`C=CC(=O)N1CCC(C(=O)NCC(=O)N2CCN(c3nc(-c4cnc(N)nc4C(F)F)nc(N4CCOCC4)n3)CC2)CC1` gave a remaining binding of 94% (binding; 1 µM).
`CSc1cccnc1N1CCN(Cc2nc3ccccc3[nH]2)CC1` gave a remaining binding of 79% (cell-free assay; 1 µM).
For `O=C(NCCCN1CCOCC1)c1ccc(Nc2ncc(Cl)c(-c3ccc(Cl)s3)n2)cc1`, the remaining binding was 0.5% (binding; 1 µM).
`C[C@@H](c1ccc(-n2cnc3c(N)ncnc32)cc1)N1CCc2nn(C)c(Cc3ccccc3)c2C1=O` gave a remaining binding of 80% (binding; 0.1 µM).
`O=C(NCCCN1CCOCC1)c1ccc(Nc2nccc(-c3cc4ccccc4s3)n2)cc1` has a remaining binding of 41% (binding; 1 µM).
The remaining binding of `COC(=O)Nc1nc2ccc(C(=O)c3ccccc3)cc2[nH]1` is reported as 34% (cell-free assay; 10 µM).
The remaining binding of `O=C(c1ccc(Nc2ncc(Cl)c(-c3cc4ccccc4s3)n2)cc1)N1CCC(N2CCCC2)CC1` is reported as 11% (binding; 1 µM).
For `COc1ccc2c(c1)O[C@@H](c1ccc(OC)c(OC)c1)C[C@H]2NC(=O)C1(c2ccc3c(c2)OC(F)(F)O3)CC1`, the remaining binding was 80% (cell-free assay; 1 µM).
`COc1cnc(Nc2cccc(S(N)(=O)=O)c2)nc1N1CCN(c2ccccc2)CC1` gave a remaining binding of 76% (binding; 1 µM).
With `O=C(NCC1CCOCC1)c1n[nH]cc1NC(=O)c1c(F)cccc1F` the remaining binding was 0.4% (binding; 1 µM).
